# Assay results published in paper PMC3398233 (Chemical Research in Toxicology, 2012).
# Values joined by “and” are separate entries in the source; they are usually repeats but may differ in a detail not shown here. Identical values can stand only once.
# Experiments:
# [1] = Phase II metabolism; format: in vitro ADME, human; conditions: HLM; for Phase II metabolites detected (glucuronidation): 2 mM UDPGA, alamethicin, MgCl2, 90 min; for loss of parent compound during Phase II incubation: glucuronidation cofactors, 90 min
# [2] = Phase II metabolism; format: in vitro ADME, human; conditions: cytosol, 90 min; for Phase II metabolites detected (sulfation, glutathione conjugation): PAPS or reduced glutathione; for loss of parent compound during Phase II incubation: sulfation / glutathione cofactors
# [3] = TBB/TBPH metabolism in human liver microsomes; format: in vitro ADME
# [4] = test system: hepatic porcine carboxylesterase; assay: Metabolism in purified hepatic porcine carboxylesterase; format: in vitro ADME; conditions: Michaelis-Menten model, 10-min incubations
# [5] = Solubility limit of TBB in incubation buffer; format: physicochemical; conditions: potassium phosphate buffer, pH 7.4
# How it was run: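 Practical upper limit judged from kinetics incubations in 100 mM potassium phosphate (pH 7.4), glass tubes, shaking at 37°C, 10 min, nine concentrations 0.0078–31.1 μM. Dosing concentrations checked by LC/MS/MS (negative APCI, C18 column, isocratic 98% methanol). Limit taken as the highest concentration without unacceptably high variability in measured substrate concentration.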
# [6] = cited from earlier work
# [7] = test system: fathead minnows (Pimephales promelas); conditions: dietary exposure to commercial mixture containing TBB and TBPH; cited from earlier work
# [8] = test system: PCE; assay: DEHP hydrolysis to MEHP by PCE; format: in vitro ADME, porcine; conditions: 127 vs 1.08 pmol min^-1 mg protein^-1
# [9] = test system: PCE; conditions: DEHP 50 μM; cited from earlier work
smiles,measurement,setting,value
"CCCCC(CC)COC(=O)c1c(Br)c(Br)c(Br)c(Br)c1C(=O)O (stereo not drawn) [TBMEHP, mono(2-ethylhexyl) 2,3,4,5-tetrabromophthalate]",Phase II metabolites detected (glucuronidation),[1],no Phase II metabolites were detected
same,loss of parent compound during Phase II incubation,[1],no significant losses
same,"Phase II metabolites detected (sulfation, glutathione conjugation)",[2],no Phase II metabolites were detected
same,loss of parent compound during Phase II incubation,[2],no significant losses
"CCCCC(CC)COC(=O)c1cc(Br)c(Br)c(Br)c1Br (stereo not drawn) [TBB, 2-ethylhexyl-2,3,4,5-tetrabromobenzoate]",decrease of TBB during incubation (amount),"[3]; 60-min incubation, HLM 40 μg protein mL^-1, TBB 27.1 ± 1.3 μM",~2.9 nmol
same,reduction in the concentration of TBB,"[3]; 60-min incubations with HLM, metabolite identification, GC/MS",79.9 ± 4.6%
same,Vmax for TBBA formation in HLM,"[3]; Michaelis-Menten model, 10-min incubations, 40 μg protein mL^-1, TBB 0.0078–31.1 μM",0.644 ± 0.144 nmol min^-1 mg protein^-1
same,effect of NADPH on the formation rate of TBBA,"[3]; NADPH 0, 0.3, 3.0 and 30 mM, data not shown",did not significantly affect
same,Km at 10 min,"[3]; both, human, pH 7.4, Km for TBBA formation in HLM, Michaelis-Menten model, 10-min incubations, 40 μg protein mL^-1, TBB 0.0078–31.1 μM",11.1 ± 3.9 µM
same,Km,"[3]; read-out: Km for TBBA formation in HLM, Michaelis-Menten model, 10-min incubations, 40 μg protein mL^-1, TBB 0.0078–31.1 μM",~10 µM
same,Vmax for TBBA formation in PCE,[4],24.4 ± 2.6 nmol min^-1 mg protein^-1
same,Km,[4]; read-out: Km for TBBA formation in PCE,9.3 µM and ~10 µM
same,solubility,[5],~30 µM
same,estimated log KOW,[6],8.8
same,metabolism in fathead minnows,[7],metabolized to form unidentified brominated metabolites
"O=C(O)c1cc(Br)c(Br)c(Br)c1Br [TBBA, 2,3,4,5-tetrabromobenzoic acid]",Phase II metabolites detected (glucuronidation),[1],no Phase II metabolites were detected
same,loss of parent compound during Phase II incubation,[1],no significant losses
same,"Phase II metabolites detected (sulfation, glutathione conjugation)",[2],no Phase II metabolites were detected
same,loss of parent compound during Phase II incubation,[2],no significant losses
"CCCCC(CC)COC(=O)c1ccccc1C(=O)OCC(CC)CCCC (stereo not drawn) [DEHP, bis(2-ethylhexyl) phthalate]",DEHP hydrolysis rate relative to TBPH hydrolysis rate in PCE,[8],approximately 100 times
same,MEHP formation rate from DEHP in PCE,[9],127 pmol min^-1 mg protein^-1
